This note sets out measurements from ChEMBL document CHEMBL1138270, “Antimycobacterial activities of novel 1-(cyclopropyl/tert-butyl/4-fluorophenyl)-1,4-dihydro- 6-nitro-4-oxo-7-(substituted secondary amino)-1,8-naphthyridine-3-carboxylic acid” (J Med Chem, 2007).

Values after ≈ are worked out from the molar mass of the structure shown. Bounds are passed on as bounds.

Series [1] relates to Mycobacterium tuberculosis. Kind of series: Antimycobacterial activity against Mycobacterium tuberculosis ATCC 35801 infected CD1 mouse assessed as spleen bacterial count at 25 mg/kg, ip after 35 days post infection. Type of series: functional. Particulars: route intraperitoneal. The procedure, abridged:
(§1)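 CD-1 mice were infected intravenously via the caudal vein with about 10⁷ viable M. tuberculosis ATCC 35801. Intraperitoneal treatment began 10 days after inoculation and ran for 10 days. At 35 days post-infection, spleens and right lungs were homogenized, serially diluted 10-fold and plated on 7H10 agar at 37 °C in ambient air for 4 weeks. Counts were compared with vehicle-treated controls and given as log CFU ± SEM.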

The subject of another series is Vero. As to the kind of experiment: Cytotoxicity against Vero cells after 72 hrs by MTT assay. Type of series: cell-based. Particulars: Chlorocebus sabaeus. The procedure, abridged:
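Vero cells were exposed to serially diluted compound up to 62.5 µg/mL for 72 h. Viability was read by cellular conversion of MTT to formazan (CellTiter 96 non-radioactive proliferation assay), and IC50 was derived.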

Series [2] deals with Mycobacterium tuberculosis. As to the kind of experiment: Antimycobacterial activity against Mycobacterium tuberculosis H37Rv by agar dilution method. Type of series: functional. Put shortly: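 MIC was determined by agar dilution, in duplicate.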
The test system of series [3] is Mycobacterium tuberculosis. As to the kind of experiment: Antimycobacterial activity against Mycobacterium tuberculosis ATCC 35801 infected CD1 mouse assessed as lung bacterial count at 25 mg/kg, ip after 35 days post infection. Type of series: functional. To be noted: route intraperitoneal. The procedure, abridged:
as §1

Series [4] has as its system Mycolicibacterium smegmatis. Kind of series: Antimicrobial activity against Mycobacterium smegmatis by agar dilution method. Type of series: functional. The procedure, abridged:
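Agar dilution against M. smegmatis ATCC 14468; MIC determined in duplicate.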

In series [5] the test system is Mus musculus. Kind of series: Phototoxicity in Swiss Albino mouse assessed as ear thickness at 140 mg/kg, po after 96 hrs of irradiation. Type of series: organism-based. Also on record: dose 140 mg/kg, route oral. To be noted: in vivo. The procedure, abridged: (§2)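 Female Swiss albino mice (~2 months, 20-25 g) were fasted ≥18 h and given 140 mg/kg orally by gavage; controls received 0.5% Na-CMC vehicle at 10 mL/kg. UVA started right after dosing, 4 h (~18 J/cm2). Ear thickness was measured before dosing and at 4, ~24, 48, 72 and 96 h, reported as mean of left and right ears ± SEM.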

The subject of series [6] is Mus musculus. Kind of series: Phototoxicity in Swiss Albino mouse assessed as ear erythema at 140 mg/kg, po after 48 hrs of irradiation. To be noted: in vivo. Also on record: dose 140 mg/kg, route oral. Type of series: organism-based.
Series [7] has as its system Mus musculus. As to the kind of experiment: Phototoxicity in UV light irradiated Swiss Albino mouse assessed ear erythema at 140 mg/kg, po. Type of series: organism-based. More on the design: dose 140 mg/kg, route oral. To be noted: in vivo.
Series [8] deals with Mus musculus. As to the kind of experiment: Toxicity in C57BL/6 mouse at 500 mg/kg. Also on record: dose 500 mg/kg. To be noted: in vivo. Type of series: organism-based. Put shortly:
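Maximum tolerated dose study in female C57BL/6 mice: single escalating doses of 100, 300 and 500 mg/kg, 3 mice/dose.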

Series [9] deals with Mus musculus. Kind of series: Phototoxicity in Swiss Albino mouse assessed as ear thickness at 140 mg/kg, po after 72 hrs of irradiation. Particulars: in vivo. Type of series: organism-based. More on the design: dose 140 mg/kg, route oral. Put shortly: as §2
Series [10] has as its system Mycobacterium tuberculosis. As to the kind of experiment: Antimycobacterial activity against Mycobacterium tuberculosis ATCC 35801 infected CD1 mouse assessed as lung bacterial count at 50 mg/kg, ip after 35 days post infection. Type of series: functional. To be noted: route intraperitoneal. The procedure, abridged: as §1
Series [11] has as its system Mycobacterium tuberculosis. Kind of series: Antimycobacterial activity against Mycobacterium tuberculosis ATCC 35801 infected CD1 mouse assessed as spleen bacterial count at 50 mg/kg, ip after 35 days post infection. Type of series: functional. To be noted: route intraperitoneal. Put shortly: as §1
A short description of series [12]: Inhibition of Mycobacterium smegmatis DNA gyrase supercoiling activity. More on the design: species or system Mycolicibacterium smegmatis. The procedure, abridged:
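Gyrase purified from M. smegmatis was preincubated with compound in DMSO (5% DMSO in reaction). 400 ng relaxed pUC18 was added in 35 mM Tris-HCl pH 7.5, 5 mM MgCl2, 25 mM K-glutamate, 2 mM spermidine, 2 mM ATP, BSA, tRNA and 5% glycerol, 1 h at 37 °C. Samples were heat-inactivated, run on 1% agarose in TAE, and ethidium-stained; IC50 was derived.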

For series [13], the system named is Mus musculus. As to the kind of experiment: Phototoxicity in Swiss Albino mouse assessed as ear erythema at 140 mg/kg, po after 24 hrs of irradiation. Type of series: organism-based. More on the design: dose 140 mg/kg, route oral. To be noted: in vivo.
In series [14] the test system is Mus musculus. Kind of series: Phototoxicity in Swiss Albino mouse assessed as ear thickness at 140 mg/kg, po after 48 hrs of irradiation. Type of series: organism-based. Also on record: dose 140 mg/kg, route oral. Particulars: in vivo. Put shortly: as §2
Series [15] deals with Mus musculus. As to the kind of experiment: Phototoxicity in UV light irradiated Swiss Albino mouse assessed as ear thickness at 140 mg/kg, po. Type of series: organism-based. More on the design: dose 140 mg/kg, route oral. To be noted: in vivo. The procedure, abridged: as §2
Series [16] concerns Mus musculus. As to the kind of experiment: Phototoxicity in Swiss Albino mouse assessed as ear erythema at 140 mg/kg, po after 4 hrs of irradiation. Type of series: organism-based. More on the design: dose 140 mg/kg, route oral. To be noted: in vivo.
In series [17] the test system is Mus musculus. Kind of series: Phototoxicity in Swiss Albino mouse assessed as ear thickness at 140 mg/kg, po after 4 hrs of irradiation. More on the design: dose 140 mg/kg, route oral. Type of series: organism-based. To be noted: in vivo. The procedure, abridged:
as §2

The test system of series [18] is Mus musculus. Kind of series: Phototoxicity in Swiss Albino mouse assessed as ear erythema at 140 mg/kg, po after 96 hrs of irradiation. Type of series: organism-based. Also on record: dose 140 mg/kg, route oral. Particulars: in vivo.
In series [19] the test system is Mus musculus. As to the kind of experiment: Phototoxicity in Swiss Albino mouse assessed as ear thickness at 140 mg/kg, po after 24 hrs of irradiation. Type of series: organism-based. More on the design: dose 140 mg/kg, route oral. Particulars: in vivo. The procedure, abridged: as §2
Series [20] deals with Mus musculus. Kind of series: Phototoxicity in Swiss Albino mouse assessed as ear erythema at 140 mg/kg, po after 72 hrs of irradiation. Type of series: organism-based. Also on record: dose 140 mg/kg, route oral. To be noted: in vivo.

Regarding `NNC(=O)c1ccncc1` [ISONIAZID], the Log10 cfu in series [1] worked out at 4.71; in series [3] it was 5.86. Besides, in the series with Vero, the IC50 was greater than 456 µM. For the same molecule, the MIC is 0.36 µM (≈ 0.0494 µg/mL) in [2] and 45.6 µM (≈ 6.25 µg/mL) in series [4].

As for `CC1(C)COCN1c1nc2c(cc1[N+](=O)[O-])c(=O)c(C(=O)O)cn2C(C)(C)C`, the Activity with Mus musculus [5] was 0.3 mm; in the series with Mus musculus [6], “Toxic”; in the series on Mus musculus [7], “Non-toxic”; with Mus musculus [8], “Non-toxic”; with Mus musculus [9] it was 0.3 mm; with Mus musculus [13] it was “Non-toxic”. The Activity with Mus musculus [14] is 0.29 mm; in the series on Mus musculus [15] it was 0.24 mm; in the series on Mus musculus [16], “Non-toxic”; in the series on Mus musculus [17], 0.28 mm; in the series with Mus musculus [18], “Toxic”; in the series with Mus musculus [19], 0.26 mm. In addition, the Activity result with Mus musculus [20] was “Toxic”. The results for the Log10 cfu in series [10] and in series [11] were 5.6 and 5.13, respectively. Further, the IC50 in [12] was 256 µM; in the series on Vero, greater than 160 µM. Also, the MIC in [2] was 0.1 µM (≈ 0.039 µg/mL); in series [4] it was 3.99 µM (≈ 1.56 µg/mL).

With `CC1CN(c2nc3c(cc2[N+](=O)[O-])c(=O)c(C(=O)O)cn3-c2ccc(F)cc2)CC(C)O1` (stereo not given), the Activity with Mus musculus [5] is 0.3 mm; in the series on Mus musculus [6] it was “Non-toxic”; in the series with Mus musculus [7], “Non-toxic”; in the series with Mus musculus [9], 0.3 mm; with Mus musculus [13], “Non-toxic”; in the series on Mus musculus [14] it was 0.27 mm. Moreover, the Activity in the series with Mus musculus [15] was 0.26 mm; in the series on Mus musculus [16], “Non-toxic”; in the series with Mus musculus [17] it was 0.25 mm; in the series with Mus musculus [18] it was “Non-toxic”; in the series with Mus musculus [19], 0.28 mm; in the series on Mus musculus [20], “Non-toxic”. The IC50 amounted to 226 µM in [12] and 141 µM with Vero. Besides, the figures for the MIC in series [2] and in series [4] were 0.43 µM (≈ 0.19 µg/mL) and 1.79 µM (≈ 0.792 µg/mL), respectively.

As to `COc1c(N2CCNC(C)C2)c(F)cc2c(=O)c(C(=O)O)cn(C3CC3)c12` (stereo not given) [GATIFLOXACIN], the Log10 cfu worked out at 6.02 in [10] and 6.92 in [11]. In the series with Vero, this molecule came in with an IC50 greater than 155 µM. Further, the figures for the MIC in [2] and in [4] were 1.04 µM (≈ 0.39 µg/mL) and 2.08 µM (≈ 0.781 µg/mL), respectively.
